According to ChEMBL document CHEMBL4373680, “Small antibacterial molecules highly active against drug-resistant Staphylococcus aureus” (Medchemcomm, 2019):

Experiments:
[1] = tested on: MDCK; assay: Cytotoxicity against dog MDCK cells after 24 hrs by alamar blue assay; format: cell-based; details: Canis lupus familiaris
Summary of the method: (§1)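 About 10⁴ cells/well in DMEM with 10% FBS. Medium replaced with two-fold compound dilutions and incubated 24 h at 37 °C, 5% CO₂. Alamar Blue added for a further 4 h, absorbance 570 nm (600 nm reference). Viability normalized to untreated and 0.1% Triton-X wells. Triplicates; sigmoidal fit gives the 50% viability concentration.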

[2] = tested on: Staphylococcus aureus; assay: Bactericidal activity against planktonic phase of methicillin-resistant Staphylococcus aureus ATCC 33591 assessed as bacterial killing at 32 ug/ml incubated for 1 hr followed by plating on agar plate for 24 hrs by time-kill kinetic assay relative to control; format: functional
Summary of the method: (§2)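 Time-kill: 6 h mid-log culture diluted to 10⁵ CFU/mL in MHB, incubated at 37 °C with compound at […]; 0.9% saline control. Aliquots at 1, 2, 4, 6, 8 and 12 h ten-fold diluted in saline, plated on NB agar 24 h at 37 °C; colonies counted, log scale.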

[3] = tested on: Staphylococcus aureus; assay: Induction of membrane depolarization in Staphylococcus aureus ATCC 33591 assessed as increase in fluorescence intensity measured upto 28 mins by DiSC3 staining based fluorescence spectroscopic technique; format: functional, organism-based
Summary of the method: (§3)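 Mid-log MRSA washed in 5 mM HEPES pH 7.4 and resuspended in 1:1:1 HEPES (5 mM), glucose (5 mM) and KCl (100 mM). Loaded with DiSC3(5) at 2 µM final, 30 min in the dark. Baseline fluorescence (ex 622/em 670 nm) read 4 min, compound added, monitored to 28 min. Water control; triplicates averaged.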

[4] = tested on: Staphylococcus aureus; assay: Antibacterial activity against methicillin-resistant Staphylococcus aureus R3890 clinical isolate after 24 hrs by tecan plate reader analysis; format: functional; details: R3890, 24 h
Summary of the method: (§4)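 Colony grown 24 h on NB agar at 37 °C, then 6 h in nutrient broth to mid-log (10⁸ CFU/mL by drop plating), diluted to 10⁵ CFU/mL in Mueller Hinton broth; added 9:1 to two-fold serial compound dilutions in MHB. Incubated 24 h, 37 °C; OD600 read. Triplicate per concentration, experiment run twice; MIC taken from the range of triplicate OD values.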

[5] = Ratio of EC50 for dog MDCK cells to MIC for vancomycin-resistant Staphylococcus aureus clinical isolate 2; format: toxicity
[6] = tested on: Escherichia coli; assay: Antibacterial activity against Escherichia coli MTCC 443 after 24 hrs by tecan plate reader analysis; format: functional; details: MTCC 443, 24 h
Summary of the method: (§5)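 Broth microdilution MIC. Glycerol stocks grown on MacConkey agar 24 h at 37 °C, then a single colony in nutrient broth 6 h to mid-log (~10⁸ CFU/mL). Cells diluted to 10⁵ CFU/mL in Mueller Hinton broth and added to two-fold compound dilutions. Incubated 24 h at 37 °C, OD600 read. Triplicate wells, experiment run twice.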

[7] = tested on: Staphylococcus aureus; assay: Antibacterial activity against methicillin-resistant Staphylococcus aureus R3889 clinical isolate after 24 hrs by tecan plate reader analysis; format: functional; details: R3889, 24 h; summary of the method: as §4
[8] = Ratio of EC50 for human A549 cells to MIC for vancomycin-resistant Staphylococcus aureus clinical isolate 2; format: toxicity
[9] = tested on: Staphylococcus aureus; assay: Bactericidal activity against planktonic phase of methicillin-resistant Staphylococcus aureus ATCC 33591 assessed as log reduction in bacterial colony forming units at 16 ug/ml incubated for 2 hrs followed by plating on agar plate for 24 hrs by time-kill kinetic assay; format: functional; summary of the method: as §2
[10] = Ratio of EC50 for human A549 cells to MIC for vancomycin-resistant Staphylococcus aureus clinical isolate 1; format: toxicity
[11] = tested on: Staphylococcus aureus; assay: Antibacterial activity against methicillin-resistant Staphylococcus aureus R3545 clinical isolate after 24 hrs by tecan plate reader analysis; format: functional; details: R3545, 24 h; summary of the method: as §4
[12] = tested on: A549; assay: Cytotoxicity against human A549 cells after 24 hrs by alamar blue assay; format: cell-based; details: A549, 24 h; summary of the method: as §1
[13] = tested on: Staphylococcus aureus; assay: Antibacterial activity against vancomycin-resistant Staphylococcus aureus clinical isolate 4 after 24 hrs by tecan plate reader analysis; format: functional; details: clinical isolate 4, 24 h; summary of the method: as §4
[14] = tested on: Staphylococcus aureus; assay: Induction of membrane permeabilization in Staphylococcus aureus R3545 assessed as increase in fluorescence intensity measured upto 28 mins by propidium iodide staining based fluorescence spectroscopic technique; format: functional, organism-based
Summary of the method: (§6)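 Mid-log MRSA washed in 5 mM HEPES and resuspended in 1:1 HEPES (5 mM) and glucose (5 mM). Propidium iodide added at 10 µM final. Baseline fluorescence (ex 535/em 617 nm) read 4 min, compound in water added, read to 28 min. Water control; triplicates averaged.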

[15] = Ratio of EC50 for dog MDCK cells to MIC for vancomycin-resistant Staphylococcus aureus clinical isolate 1; format: toxicity
[16] = Hemolytic activity in human erythrocytes after 1 hr; format: ADME, cell-based, Erythrocyte
Summary of the method: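 Heparinized donor blood. Erythrocytes washed three times in PBS and resuspended to 5 vol%, then mixed 3:1 with compound serially diluted in water. Incubated 1 h at 37 °C and centrifuged. Supernatant A540 read; % hemolysis relative to water and 0.1 vol% Triton-X controls.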

[17] = tested on: Staphylococcus aureus; assay: Induction of membrane depolarization in Staphylococcus aureus R3545 assessed as increase in fluorescence intensity measured upto 28 mins by DiSC3 staining based fluorescence spectroscopic technique; format: functional, organism-based; summary of the method: as §3
[18] = tested on: Staphylococcus aureus; assay: Bactericidal activity against planktonic phase of methicillin-resistant Staphylococcus aureus R3545 assessed as bacterial killing at 32 ug/ml incubated for 1 hr followed by plating on agar plate for 24 hrs by time-kill kinetic assay relative to control; format: functional; summary of the method: as §2
[19] = tested on: Staphylococcus aureus; assay: Antibacterial activity against methicillin-resistant Staphylococcus aureus ATCC 33591 after 24 hrs by tecan plate reader analysis; format: functional; details: ATCC 33591, 24 h; summary of the method: as §4
[20] = tested on: Staphylococcus aureus; assay: Bactericidal activity against planktonic phase of methicillin-resistant Staphylococcus aureus R3545 assessed as log reduction in bacterial colony forming units at 16 ug/ml incubated for 4 hrs followed by plating on agar plate for 24 hrs by time-kill kinetic assay; format: functional; summary of the method: as §2
[21] = tested on: Staphylococcus aureus; assay: Antibacterial activity against vancomycin-resistant Staphylococcus aureus clinical isolate 1 after 24 hrs by tecan plate reader analysis; format: functional; details: clinical isolate 1, 24 h; summary of the method: as §4
[22] = tested on: Acinetobacter baumannii; assay: Antibacterial activity against Acinetobacter baumannii MTCC 1425 after 24 hrs by tecan plate reader analysis; format: functional; details: MTCC 1425, 24 h; summary of the method: as §5
[23] = tested on: Klebsiella pneumoniae; assay: Antibacterial activity against Klebsiella pneumoniae ATCC 700603 after 24 hrs by tecan plate reader analysis; format: functional; details: Klebsiella pneumoniae, 700603, 24 h; summary of the method: as §5
[24] = tested on: Pseudomonas aeruginosa; assay: Antibacterial activity against Pseudomonas aeruginosa MTCC 424 after 24 hrs by tecan plate reader analysis; format: functional; details: MTCC 424, 24 h; summary of the method: as §5
[25] = tested on: Staphylococcus aureus; assay: Induction of membrane permeabilization in Staphylococcus aureus ATCC 33591 assessed as increase in fluorescence intensity measured upto 28 mins by propidium iodide staining based fluorescence spectroscopic technique; format: functional, organism-based; summary of the method: as §6
[26] = Selectivity index, ratio of HC50 for human erythrocytes to MIC for methicillin-resistant Staphylococcus aureus ATCC 33591; format: toxicity; details: read-out: Selectivity Index

SMILES: CCCCCCCCNC(=O)C[N+](C)(CCO)CCCCCC[N+](C)(CCO)CC(=O)NCCCCCCCC.[Br-].[Br-] (stereo unspecified)
- EC50 [1]: 45 µg/mL
- Activity [2]: 100%
- Activity [3]: Dose-dependent effect
- MIC [4]: 4 µg/mL
- selectivity ratio [5]: 22
- MIC [6]: 4 to 8 µg/mL
- MIC [7]: 1 µg/mL
- selectivity ratio [8]: 22
- Activity [9]: 5.4 log10CFU/ml
- selectivity ratio [10]: 22
- MIC [11]: 1 to 2 µg/mL
- EC50 [12]: 44 µg/mL
- MIC [13]: 2 µg/mL
- Activity [14]: Dose-dependent effect
- selectivity ratio [15]: 22
- HC50 at 1 h [16]: 222 µg/mL
- Activity [17]: Dose-dependent effect
- Activity [18]: 100%
- MIC [19]: 1 to 2 µg/mL
- Activity [20]: 5.6 log10CFU/ml
- MIC [21]: 2 µg/mL
- MIC [22]: 16 µg/mL
- MIC [23]: 32 µg/mL
- MIC [24]: 16 µg/mL
- Activity [25]: Dose-dependent effect
- selectivity ratio [26]: 222
